Laboratory results reported in ChEMBL document CHEMBL1128538, “Novel antagonists of platelet-activating factor. 1. Synthesis and structure-activity relationships of benzodiazepine and benzazepine derivatives of 2-methyl-1-phenylimidazo[4,5-c]pyridine” (J Med Chem, 1995).

Columns and labels:
[1] = target: Platelet-activating factor receptor (Mus musculus) (UniProt Q62035); test: Ability to protect mice from lethal effects after administration of PAF (Platelet-Activating Factor); assay type: functional, organism-based
Chain of Platelet-activating factor receptor (Mus musculus) (Q62035 whole entry): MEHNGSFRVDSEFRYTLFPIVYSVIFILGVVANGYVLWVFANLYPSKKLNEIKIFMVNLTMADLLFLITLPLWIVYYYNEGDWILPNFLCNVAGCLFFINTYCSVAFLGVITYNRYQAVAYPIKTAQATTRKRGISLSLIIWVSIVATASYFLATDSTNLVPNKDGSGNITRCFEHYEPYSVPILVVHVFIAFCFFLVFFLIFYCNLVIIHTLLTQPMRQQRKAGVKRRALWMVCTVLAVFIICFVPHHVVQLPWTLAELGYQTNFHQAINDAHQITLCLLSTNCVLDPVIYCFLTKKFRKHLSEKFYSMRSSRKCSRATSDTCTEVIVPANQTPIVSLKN
Procedure, shortened: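 Mice received the test agent orally and were then given a lethal PAF injection. ED50 was taken as the oral dose that protected the animals from PAF-induced death.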

Mus musculus = test: The compound was tested for their ability to protect mice from lethal effects after administration of PAF (Platelet-Activating Factor); assay type: functional
Procedure, shortened: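 Mice were given the compound orally and then a lethal injection of PAF. The value is the oral dose (ED50) that protected the mice from PAF-induced death.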

Cc1nc2cnccc2n1-c1ccc(C2=CCC(=O)c3ccccc3N2)cc1
ED50 [1]: 0.75 mg/kg

CCOC(=O)C1=C(c2ccc(-n3c(C)nc4cnccc43)cc2)NC(C)=C(C(=O)Nc2ccccn2)C1c1ccccc1Cl (stereo not given)
ED50 (Mus musculus): 0.26 mg/kg

Cc1nc2cnccc2n1-c1ccc(C2=Nc3cc(Cl)c(Cl)cc3NC(=O)C2)cc1
ED50 [1]: 0.07 mg/kg

Cc1nc2cnccc2n1-c1ccc(C2CC(=O)N(C)c3cc(Cl)c(Cl)cc3C2)cc1 (stereo not given)
ED50 [1]: 0.03 mg/kg

Cc1nc2cnccc2n1-c1ccc(C2=Nc3ccccc3N(C)C(=O)C2)cc1
ED50 [1]: 0.03 mg/kg

Cc1nnc2n1-c1sc3c(c1C(c1ccccc1Cl)=NC2)CC(C(=O)N1CCOCC1)C3 (stereo not given) [BEPAFANT]
ED50 (Mus musculus): 0.1 mg/kg

Cc1nc2cnccc2n1-c1ccc(C2CC(=O)Nc3cc(Cl)c(Cl)cc3C2)cc1 (stereo not given)
ED50 [1]: 0.05 mg/kg

Cc1nc2cnccc2n1-c1ccc(C2=Nc3ccccc3NC(=O)C2)cc1
ED50 [1]: 0.5 mg/kg

Cc1nc2cnccc2n1-c1ccc(C2=Nc3cc(Cl)c(Cl)cc3C(=O)NC2)cc1
ED50 [1]: 0.2 mg/kg

Cc1cc2c(cc1C)NC(=O)CC(c1ccc(-n3c(C)nc4cnccc43)cc1)=N2
ED50 [1]: 0.12 mg/kg
